{"source": "paper PMC2765218", "about": "(Nature biotechnology, 2009)", "test_system": "mutant HTT", "assay_type": "cell-based, human", "conditions": "GM04281 cells", "summary_of_the_method": "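GM04281 fibroblasts (heterozygous for mutant HTT) were grown in MEM with 10% heat-inactivated FBS and plated 2 days before treatment. PNA-peptide conjugate stocks were heated 65 °C for 5 min, then added in OptiMEM; medium was replaced after 24 h and cells were harvested about 4 days later. BCA-normalised lysates ran on 5% Tris-acetate SDS-PAGE (ice bath) to separate wild-type and mutant HTT. Anti-HTT immunoblot with β-actin loading control; densitometry gave % inhibition versus control from triplicate experiments. Dose-response fit: y=100(1−x^m/(n^m+x^m)).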"}
{"substance": "K-GGCGGCTGTTGCTGCTGCT-K8 [3J/HTT]", "values": [{"measurement": "selectivity (wild-type IC50/mutant IC50), HTT", "result": 5, "unit": "fold"}]}
